Reference: ChEMBL document CHEMBL5653631, “A Potent and Selective ULK1 Inhibitor Suppresses Autophagy and Sensitizes Cancer Cells to Nutrient Stress” (iScience, 2018)
Each block holds one compound with its values, some of them ahead of it.

Legend:
[1] = molecular target: Ribosomal protein S6 kinase alpha-2 (Homo sapiens) (UniProt Q15349); experiment: Inhibition of human recombinant RSK3 at 500 nM in presence of ATP by radiometric assay relative to control
[2] = molecular target: Insulin-like growth factor 1 receptor (Homo sapiens) (UniProt P08069); experiment: Inhibition of human recombinant IGF1R at 500 nM in presence of ATP by radiometric assay relative to control
[3] = molecular target: Cell division cycle 7-related protein kinase (Homo sapiens) (UniProt O00311); experiment: Inhibition of human recombinant CDC7 at 500 nM in presence of ATP by radiometric assay relative to control
[4] = molecular target: Vascular endothelial growth factor receptor 3 (Homo sapiens) (UniProt P35916); experiment: Inhibition of human recombinant FLT4 at 500 nM in presence of ATP by radiometric assay relative to control
[5] = molecular target: T1, Bone morphogenetic protein receptor type-2 (Homo sapiens) (UniProt Q13873); experiment: Inhibition of human recombinant BMPR2 at 500 nM in presence of ATP by radiometric assay relative to control
T1 sequence (whole entry): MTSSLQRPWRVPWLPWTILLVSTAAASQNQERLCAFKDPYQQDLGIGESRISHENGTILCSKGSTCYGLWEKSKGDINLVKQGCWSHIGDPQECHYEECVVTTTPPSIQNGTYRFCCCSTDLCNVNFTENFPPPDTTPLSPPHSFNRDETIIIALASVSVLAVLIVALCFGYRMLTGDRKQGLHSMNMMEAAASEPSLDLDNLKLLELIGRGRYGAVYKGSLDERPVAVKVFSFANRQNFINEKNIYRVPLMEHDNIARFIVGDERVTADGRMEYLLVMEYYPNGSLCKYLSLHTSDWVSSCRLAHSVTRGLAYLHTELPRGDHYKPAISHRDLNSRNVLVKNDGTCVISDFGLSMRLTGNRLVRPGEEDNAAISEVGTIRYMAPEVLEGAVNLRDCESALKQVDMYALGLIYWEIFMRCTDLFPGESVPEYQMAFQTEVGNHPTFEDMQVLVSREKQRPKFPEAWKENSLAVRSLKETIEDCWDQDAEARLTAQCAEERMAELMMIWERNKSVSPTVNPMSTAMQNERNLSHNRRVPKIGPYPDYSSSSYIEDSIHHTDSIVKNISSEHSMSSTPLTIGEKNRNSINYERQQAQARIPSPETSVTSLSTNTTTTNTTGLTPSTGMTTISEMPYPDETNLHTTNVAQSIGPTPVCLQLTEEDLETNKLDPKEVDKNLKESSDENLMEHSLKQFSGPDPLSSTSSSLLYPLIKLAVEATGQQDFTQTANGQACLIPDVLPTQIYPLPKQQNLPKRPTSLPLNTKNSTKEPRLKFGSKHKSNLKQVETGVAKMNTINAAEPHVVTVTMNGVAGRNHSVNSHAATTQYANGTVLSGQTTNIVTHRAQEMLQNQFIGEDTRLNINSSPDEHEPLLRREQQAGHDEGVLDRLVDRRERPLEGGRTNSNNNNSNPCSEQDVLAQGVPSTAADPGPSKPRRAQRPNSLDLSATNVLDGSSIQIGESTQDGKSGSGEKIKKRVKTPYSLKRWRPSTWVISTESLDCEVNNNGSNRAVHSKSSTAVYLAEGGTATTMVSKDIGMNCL
Outline: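 Part of a radiometric in vitro activity panel of 327 recombinant human kinases. Each kinase was tested in duplicate at one inhibitor concentration. Activity remaining was expressed as a percentage of the vehicle control, and percent inhibition was taken as 100 minus that value.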

[6] = molecular target: PAS domain-containing serine/threonine-protein kinase (Homo sapiens) (UniProt Q96RG2); experiment: Inhibition of human recombinant PASK at 500 nM in presence of ATP by radiometric assay relative to control
[7] = molecular target: Proto-oncogene tyrosine-protein kinase Src (Homo sapiens) (UniProt P12931); experiment: Inhibition of human recombinant SRC at 500 nM in presence of ATP by radiometric assay relative to control
[8] = molecular target: T2, Tyrosine-protein kinase ZAP-70 (Homo sapiens) (UniProt P43403); experiment: Inhibition of human recombinant ZAP70 at 15 nM related to control ULK1
T2 sequence (whole entry): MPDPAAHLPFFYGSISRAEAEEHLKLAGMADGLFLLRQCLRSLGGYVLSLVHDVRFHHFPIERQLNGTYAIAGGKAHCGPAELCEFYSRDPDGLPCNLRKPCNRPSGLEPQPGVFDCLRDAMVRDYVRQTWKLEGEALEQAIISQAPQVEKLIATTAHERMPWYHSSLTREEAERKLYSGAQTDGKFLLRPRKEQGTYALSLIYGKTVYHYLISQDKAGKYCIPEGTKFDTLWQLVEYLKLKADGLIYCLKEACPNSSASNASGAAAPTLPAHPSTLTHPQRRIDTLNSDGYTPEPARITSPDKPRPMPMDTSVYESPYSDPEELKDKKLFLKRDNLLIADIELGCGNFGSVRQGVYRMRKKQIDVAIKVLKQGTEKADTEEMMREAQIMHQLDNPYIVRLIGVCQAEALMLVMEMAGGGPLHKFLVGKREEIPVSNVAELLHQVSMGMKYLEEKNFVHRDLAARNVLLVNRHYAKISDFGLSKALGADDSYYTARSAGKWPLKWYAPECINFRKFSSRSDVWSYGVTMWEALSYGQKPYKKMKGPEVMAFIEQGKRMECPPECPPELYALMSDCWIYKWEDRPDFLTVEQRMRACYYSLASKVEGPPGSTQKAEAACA

[9] = molecular target: Tyrosine-protein kinase Lyn (Homo sapiens) (UniProt P07948); experiment: Inhibition of human recombinant LYN at 40 nM in presence of ATP by radiometric assay relative to control
[10] = molecular target: T3, Tyrosine-protein kinase TXK (Homo sapiens) (UniProt P42681); experiment: Inhibition of human recombinant TXK at 40 nM related to control ULK1
T3 sequence (whole entry): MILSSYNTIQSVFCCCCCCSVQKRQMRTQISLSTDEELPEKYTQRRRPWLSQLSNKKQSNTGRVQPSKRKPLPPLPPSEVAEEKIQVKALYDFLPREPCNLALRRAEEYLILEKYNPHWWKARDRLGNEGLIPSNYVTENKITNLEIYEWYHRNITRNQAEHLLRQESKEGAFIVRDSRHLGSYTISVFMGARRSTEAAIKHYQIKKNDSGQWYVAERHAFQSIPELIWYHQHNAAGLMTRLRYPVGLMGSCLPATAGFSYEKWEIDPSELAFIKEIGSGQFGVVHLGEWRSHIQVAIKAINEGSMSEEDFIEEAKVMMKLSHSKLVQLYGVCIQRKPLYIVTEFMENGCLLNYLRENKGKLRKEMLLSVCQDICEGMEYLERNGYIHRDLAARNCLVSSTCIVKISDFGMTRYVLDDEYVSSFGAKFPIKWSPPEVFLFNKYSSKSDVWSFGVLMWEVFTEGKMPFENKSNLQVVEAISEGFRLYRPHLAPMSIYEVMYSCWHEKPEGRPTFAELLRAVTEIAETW

[11] = molecular target: Receptor tyrosine-protein kinase erbB-4 (Homo sapiens) (UniProt Q15303); experiment: Inhibition of human recombinant ErbB4 at 40 nM in presence of ATP by radiometric assay relative to control
Chain of Receptor tyrosine-protein kinase erbB-4 (Homo sapiens) (Q15303 whole entry): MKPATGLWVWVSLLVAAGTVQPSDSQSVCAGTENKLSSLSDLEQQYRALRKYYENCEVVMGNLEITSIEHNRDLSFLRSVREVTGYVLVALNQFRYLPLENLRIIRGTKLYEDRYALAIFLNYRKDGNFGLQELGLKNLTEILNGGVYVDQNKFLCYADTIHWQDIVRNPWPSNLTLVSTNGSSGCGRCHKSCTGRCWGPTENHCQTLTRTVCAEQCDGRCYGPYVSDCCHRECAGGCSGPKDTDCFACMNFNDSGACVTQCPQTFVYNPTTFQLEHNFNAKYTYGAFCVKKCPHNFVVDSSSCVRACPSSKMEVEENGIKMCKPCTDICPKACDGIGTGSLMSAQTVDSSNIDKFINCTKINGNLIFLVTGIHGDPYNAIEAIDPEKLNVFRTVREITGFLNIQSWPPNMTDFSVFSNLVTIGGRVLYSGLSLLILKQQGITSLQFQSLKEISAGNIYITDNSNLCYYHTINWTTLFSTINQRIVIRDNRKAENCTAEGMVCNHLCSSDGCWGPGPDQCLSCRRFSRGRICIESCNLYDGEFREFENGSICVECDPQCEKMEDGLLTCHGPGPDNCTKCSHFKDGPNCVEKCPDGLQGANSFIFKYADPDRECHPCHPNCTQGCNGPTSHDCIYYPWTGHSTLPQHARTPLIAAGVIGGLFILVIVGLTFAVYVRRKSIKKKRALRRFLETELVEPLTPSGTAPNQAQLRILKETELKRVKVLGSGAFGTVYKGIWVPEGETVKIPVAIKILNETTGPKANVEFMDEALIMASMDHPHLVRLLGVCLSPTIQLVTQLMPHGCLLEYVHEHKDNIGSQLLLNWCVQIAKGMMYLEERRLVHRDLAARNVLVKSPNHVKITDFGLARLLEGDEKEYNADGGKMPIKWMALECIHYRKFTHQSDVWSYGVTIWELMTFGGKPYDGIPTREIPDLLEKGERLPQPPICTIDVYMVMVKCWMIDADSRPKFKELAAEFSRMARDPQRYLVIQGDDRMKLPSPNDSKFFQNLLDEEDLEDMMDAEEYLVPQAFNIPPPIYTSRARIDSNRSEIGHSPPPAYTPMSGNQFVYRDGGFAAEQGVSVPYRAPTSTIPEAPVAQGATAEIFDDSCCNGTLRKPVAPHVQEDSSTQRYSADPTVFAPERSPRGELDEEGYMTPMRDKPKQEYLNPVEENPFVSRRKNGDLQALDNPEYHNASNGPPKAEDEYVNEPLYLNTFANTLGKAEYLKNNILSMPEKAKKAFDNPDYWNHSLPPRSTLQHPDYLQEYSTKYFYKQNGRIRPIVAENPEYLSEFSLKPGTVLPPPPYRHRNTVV

Chain of Ribosomal protein S6 kinase alpha-2 (Homo sapiens) (Q15349 whole entry): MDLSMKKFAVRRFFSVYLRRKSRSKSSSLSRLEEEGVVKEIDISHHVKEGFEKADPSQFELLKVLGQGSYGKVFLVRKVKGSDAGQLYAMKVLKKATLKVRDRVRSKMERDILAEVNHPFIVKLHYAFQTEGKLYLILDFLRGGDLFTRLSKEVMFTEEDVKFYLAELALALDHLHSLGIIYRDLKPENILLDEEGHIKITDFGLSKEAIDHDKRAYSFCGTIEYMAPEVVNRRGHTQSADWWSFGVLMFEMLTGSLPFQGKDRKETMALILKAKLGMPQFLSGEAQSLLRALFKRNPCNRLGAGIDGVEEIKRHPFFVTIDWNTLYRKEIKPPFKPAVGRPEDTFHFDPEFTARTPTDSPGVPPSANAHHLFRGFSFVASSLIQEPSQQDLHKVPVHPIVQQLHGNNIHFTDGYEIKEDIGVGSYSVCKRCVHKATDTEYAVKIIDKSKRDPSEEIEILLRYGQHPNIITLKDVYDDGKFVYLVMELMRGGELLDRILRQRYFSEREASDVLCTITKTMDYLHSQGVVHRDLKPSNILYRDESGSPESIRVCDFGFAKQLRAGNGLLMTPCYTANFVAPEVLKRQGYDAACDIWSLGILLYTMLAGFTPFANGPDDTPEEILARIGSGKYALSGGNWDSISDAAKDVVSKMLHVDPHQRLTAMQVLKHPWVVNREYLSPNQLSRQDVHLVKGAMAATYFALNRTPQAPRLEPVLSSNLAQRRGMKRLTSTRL
Chain of Insulin-like growth factor 1 receptor (Homo sapiens) (P08069 31-736 limits assumed): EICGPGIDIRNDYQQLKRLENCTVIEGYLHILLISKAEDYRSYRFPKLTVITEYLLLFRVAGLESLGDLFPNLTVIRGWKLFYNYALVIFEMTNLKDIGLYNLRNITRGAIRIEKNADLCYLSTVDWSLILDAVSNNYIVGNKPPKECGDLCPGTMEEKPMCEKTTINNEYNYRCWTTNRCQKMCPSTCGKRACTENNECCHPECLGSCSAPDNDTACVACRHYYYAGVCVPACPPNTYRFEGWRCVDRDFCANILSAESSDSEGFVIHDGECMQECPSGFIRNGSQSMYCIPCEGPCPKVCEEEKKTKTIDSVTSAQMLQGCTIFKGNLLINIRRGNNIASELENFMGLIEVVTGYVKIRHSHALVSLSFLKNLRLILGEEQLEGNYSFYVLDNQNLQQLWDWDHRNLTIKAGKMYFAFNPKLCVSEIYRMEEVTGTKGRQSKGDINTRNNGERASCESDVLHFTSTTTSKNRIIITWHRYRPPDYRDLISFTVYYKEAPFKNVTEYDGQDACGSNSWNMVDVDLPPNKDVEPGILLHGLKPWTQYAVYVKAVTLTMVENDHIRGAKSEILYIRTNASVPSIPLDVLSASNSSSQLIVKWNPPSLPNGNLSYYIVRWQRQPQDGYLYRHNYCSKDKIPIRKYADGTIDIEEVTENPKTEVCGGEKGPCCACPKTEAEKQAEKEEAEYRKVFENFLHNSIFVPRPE
Chain of Insulin-like growth factor 1 receptor (Homo sapiens) (P08069 741-1367 limits assumed): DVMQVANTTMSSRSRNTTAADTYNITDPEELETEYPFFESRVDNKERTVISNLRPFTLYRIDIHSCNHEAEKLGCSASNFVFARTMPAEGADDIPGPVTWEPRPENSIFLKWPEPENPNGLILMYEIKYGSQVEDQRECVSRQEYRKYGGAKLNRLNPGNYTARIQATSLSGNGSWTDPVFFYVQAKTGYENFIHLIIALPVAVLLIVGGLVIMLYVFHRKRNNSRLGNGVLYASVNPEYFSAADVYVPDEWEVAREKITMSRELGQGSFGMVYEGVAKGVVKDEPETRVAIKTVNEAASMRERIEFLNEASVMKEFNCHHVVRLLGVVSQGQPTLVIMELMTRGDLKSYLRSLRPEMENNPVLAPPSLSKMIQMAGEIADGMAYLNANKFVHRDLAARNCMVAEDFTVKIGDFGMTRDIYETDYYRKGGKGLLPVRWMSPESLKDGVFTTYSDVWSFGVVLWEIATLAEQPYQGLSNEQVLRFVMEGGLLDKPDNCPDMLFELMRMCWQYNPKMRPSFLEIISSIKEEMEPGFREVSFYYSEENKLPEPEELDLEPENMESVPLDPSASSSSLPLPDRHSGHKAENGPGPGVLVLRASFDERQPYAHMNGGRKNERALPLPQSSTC
Chain of PAS domain-containing serine/threonine-protein kinase (Homo sapiens) (Q96RG2 whole entry, the tested form may be a part): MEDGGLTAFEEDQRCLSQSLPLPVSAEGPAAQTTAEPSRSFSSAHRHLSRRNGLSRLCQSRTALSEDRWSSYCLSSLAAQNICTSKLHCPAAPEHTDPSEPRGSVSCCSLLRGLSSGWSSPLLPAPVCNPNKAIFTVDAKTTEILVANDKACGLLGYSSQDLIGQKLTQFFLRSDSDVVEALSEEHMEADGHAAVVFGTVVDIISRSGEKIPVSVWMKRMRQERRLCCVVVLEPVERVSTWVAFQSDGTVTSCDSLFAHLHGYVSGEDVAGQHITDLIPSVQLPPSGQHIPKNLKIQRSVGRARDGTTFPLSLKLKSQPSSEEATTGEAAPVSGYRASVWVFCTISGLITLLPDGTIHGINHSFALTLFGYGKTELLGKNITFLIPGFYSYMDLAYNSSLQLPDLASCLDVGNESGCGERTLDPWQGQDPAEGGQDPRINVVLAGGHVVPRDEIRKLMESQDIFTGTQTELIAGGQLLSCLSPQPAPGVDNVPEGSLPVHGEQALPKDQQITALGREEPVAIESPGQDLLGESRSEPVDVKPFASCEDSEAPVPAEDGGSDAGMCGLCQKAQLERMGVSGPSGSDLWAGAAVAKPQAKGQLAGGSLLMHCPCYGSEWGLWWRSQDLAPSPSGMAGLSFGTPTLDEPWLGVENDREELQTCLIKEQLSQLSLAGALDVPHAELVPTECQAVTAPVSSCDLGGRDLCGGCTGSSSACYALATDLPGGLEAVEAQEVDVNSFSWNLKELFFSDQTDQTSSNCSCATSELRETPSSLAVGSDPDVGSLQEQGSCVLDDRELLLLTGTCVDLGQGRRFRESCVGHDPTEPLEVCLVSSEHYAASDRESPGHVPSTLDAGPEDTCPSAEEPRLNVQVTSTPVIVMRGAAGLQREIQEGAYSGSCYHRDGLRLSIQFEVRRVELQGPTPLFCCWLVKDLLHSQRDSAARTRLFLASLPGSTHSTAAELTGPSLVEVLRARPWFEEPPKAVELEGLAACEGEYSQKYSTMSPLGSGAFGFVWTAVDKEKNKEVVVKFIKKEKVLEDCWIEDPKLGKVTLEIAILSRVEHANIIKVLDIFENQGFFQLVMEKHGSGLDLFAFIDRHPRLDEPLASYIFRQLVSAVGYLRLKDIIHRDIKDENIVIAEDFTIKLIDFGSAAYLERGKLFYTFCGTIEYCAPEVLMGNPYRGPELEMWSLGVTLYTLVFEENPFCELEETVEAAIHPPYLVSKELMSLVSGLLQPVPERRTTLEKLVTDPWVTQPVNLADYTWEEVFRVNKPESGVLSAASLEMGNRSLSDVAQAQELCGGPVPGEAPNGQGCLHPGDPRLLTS

inhibition [1]: 49%
inhibition [2]: 3%
inhibition [3]: 0%
inhibition [4]: 23%
inhibition [5]: 0%
inhibition [6]: 10%
inhibition [7]: 19%
Structure (SMILES): CNC(=O)c1ccccc1Oc1nc(Nc2cc(OC)c(OC)c(OC)c2)ncc1Br

fold change (FC) [8]: 0
Structure (SMILES): CC(C)[C@H](NC(=O)c1cc(-c2cnn3cc(-c4ccc(OCCN5CCCCC5)cc4)cnc23)cs1)C(F)(F)F

inhibition [9]: 18%
fold change (FC) [10]: 0.18
inhibition [11]: 0%
Structure (SMILES): O=C(N[C@@H](C1CC1)C(F)(F)F)c1cc(-c2cnn3cc(-c4ccc(F)cc4)cnc23)cs1
